Substrate in data set [1]: O=C(CI)NCCCCCNc1ncnc2c1ncn2[C@@H]1O[C@H](COP(=O)(O)OP(=O)(O)OP(=O)(O)O)[C@@H](O)[C@H]1O
In words: (§1) Activity of Sprague-Dawley rat muscle adenylate kinase by Lineweaver-Burk plot analysis relative to ATP. The gist of the method: (§2)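 Substrate kinetics in a pyruvate kinase/lactate dehydrogenase-coupled assay: 0.1 M Tris-HCl pH 7.6, 2 mM MgSO4, 0.12 M KCl, 0.3 mM PEP, 0.38 mM NADH, 0.25 mM AMP. A340 change over 5 min at 23 °C. Derivatives screened first at ca. 0.8 mM. Five or more substrate levels; KM and Vmax (relative to ATP) taken from linear Lineweaver-Burk plots.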

Substrate in data set [2]: CSc1nc2c(N)ncnc2n1[C@@H]1O[C@H](COP(=O)(O)OP(=O)(O)OP(=O)(O)O)[C@@H](O)[C@H]1O
The description is as §1. The essentials: as §2

Substrate in data set [3]: Nc1ncnc2c1ncn2[C@@H]1O[C@H](COP(=O)(O)OP(=O)(O)OP(=O)(O)O)[C@@H](O)[C@H]1O
The data set is described as §1. The essentials:
as §2

Substrate in data set [4]: CCCSc1nc2c(N)ncnc2n1[C@@H]1O[C@H](COP(=O)(O)OP(=O)(O)OP(=O)(O)O)[C@@H](O)[C@H]1O
The data set is described as §1. The gist of the method: as §2

Substrate in data set [5]: Nc1ncnc2c1ncn2[C@@H]1O[C@H](COP(=O)(O)OP(=O)(O)OP(=O)(O)O)[C@@H](O)[C@H]1O
To be noted: Rattus norvegicus; Sprague-Dawley.

Substrate in data set [6]: O=C(CI)NCCCCCNc1ncnc2c1ncn2[C@@H]1O[C@H](COP(=O)(O)OP(=O)(O)OP(=O)(O)O)[C@@H](O)[C@H]1O
Put plainly: (§3) Activity of Sprague-Dawley rat liver adenylate kinase 3 by Lineweaver-Burk plot analysis relative to ATP. The essentials:
as §2

Substrate in data set [7]: CSc1nc2c(N)ncnc2n1[C@@H]1O[C@H](COP(=O)(O)OP(=O)(O)OP(=O)(O)O)[C@@H](O)[C@H]1O
The description is as §3. The gist of the method:
as §2

Substrate in data set [8]: Nc1ncnc2c1ncn2[C@@H]1O[C@H](COP(=O)(O)OP(=O)(O)OP(=O)(O)O)[C@@H](O)[C@H]1O
Described as §3. The essentials: as §2

Substrate in data set [9]: Nc1ncnc2c1nc(SCCO)n2[C@@H]1O[C@H](COP(=O)(O)OP(=O)(O)OP(=O)(O)O)[C@@H](O)[C@H]1O
The data set is described as §3. The gist of the method: as §2

Substrate in data set [10]: CCSc1nc2c(N)ncnc2n1[C@@H]1O[C@H](COP(=O)(O)OP(=O)(O)OP(=O)(O)O)[C@@H](O)[C@H]1O
The description is as §3. The gist of the method: as §2

Substrate in data set [11]: CCCSc1nc2c(N)ncnc2n1[C@@H]1O[C@H](COP(=O)(O)OP(=O)(O)OP(=O)(O)O)[C@@H](O)[C@H]1O
The data set is described as §3. The gist of the method: as §2

Substrate in data set [12]: O=C(CI)NCCCCCNc1ncnc2c1ncn2[C@@H]1O[C@H](COP(=O)(O)OP(=O)(O)OP(=O)(O)O)[C@@H](O)[C@H]1O
In words: (§4) Activity of Sprague-Dawley rat liver adenylate kinase 3 by Lineweaver-Burk plot analysis. The essentials: as §2

Substrate in data set [13]: CSc1nc2c(N)ncnc2n1[C@@H]1O[C@H](COP(=O)(O)OP(=O)(O)OP(=O)(O)O)[C@@H](O)[C@H]1O
The data set is described as §4. The gist of the method:
as §2

Substrate in data set [14]: Nc1ncnc2c1ncn2[C@@H]1O[C@H](COP(=O)(O)OP(=O)(O)OP(=O)(O)O)[C@@H](O)[C@H]1O
The description is as §4. The essentials:
as §2

Substrate in data set [15]: Nc1ncnc2c1nc(SCCO)n2[C@@H]1O[C@H](COP(=O)(O)OP(=O)(O)OP(=O)(O)O)[C@@H](O)[C@H]1O
The description is as §4. The essentials:
as §2

Substrate in data set [16]: CCSc1nc2c(N)ncnc2n1[C@@H]1O[C@H](COP(=O)(O)OP(=O)(O)OP(=O)(O)O)[C@@H](O)[C@H]1O
The description is as §4. The essentials: as §2

Substrate in data set [17]: CCCSc1nc2c(N)ncnc2n1[C@@H]1O[C@H](COP(=O)(O)OP(=O)(O)OP(=O)(O)O)[C@@H](O)[C@H]1O
The description is as §4. The gist of the method: as §2

B1: Adenylate kinase isoenzyme 1 (Rattus norvegicus), P39069 (protein)
chain: MEDKLKKAKIIFVVGGPGSGKGTQCEKIVQKYGYTHLSTGDLLRAEVSSGSSRGKMLSSIMEKGELVPLETVLDMLRDAMLAKVDSSNGFLIDGYPREVKQGEEFERKIAQPTLLLYVDAGPETMTQRLLKRGETSGRVDDNEETIKKRLETYYKATEPVISFYDKRGIVRKVNAEGSVDTVFSQVCTYLDSLK
For orientation: Km means the concentration of substrate that gives half-maximal velocity. Take B1: the Vmax in data set [1] amounted to 0%; in [2], 0%; in [3], 100%; in [4] it was 0%. For the same protein, the Km in [5] came to 650 µM.

B2: GTP:AMP phosphotransferase AK3, mitochondrial (Rattus norvegicus), P29411 (protein)
chain: MGASGRLLRAVIMGAPGSGKGTGSSRITKHFELKHLSSGDLLRQNMLQGTEIAVLAKSFIDQGKLIPDDDMTRLALHELKNLTQCSWLLDGFPRTLPQAEALDRVYQIDTVINLNVPFEVIKLRLTARWIHPASGRVYNIEFNPPKTVGIDDLTGEPLIQREDDKPETVIKRLKAYEAQTEPVLQYYQKKGVLETFSGTETNKIRPHVYSFLQMKVPETIQKASVTP
Take B2: the Vmax amounted to 8.9% in data set [6]; 8.3% in [7]; 100% in data set [8]; 12.5% in data set [9]; 11.4% in data set [10]; 10.4% in data set [11]. Further, the Michaelis-Menten constant (Km) in data set [12] amounted to 400 µM; in [13], 150 µM; in data set [14], 90 µM; in data set [15] it was 120 µM; in [16], 70 µM; in data set [17], 40 µM.
